This note sets out measurements from ChEMBL document CHEMBL5390200, “Synthesis and evaluation of DAG-lactone derivatives with HIV-1 latency reversing activity” (Eur J Med Chem, 2023).

The test system of data set [1] is Human immunodeficiency virus 1. Kind of data set: HIV1-latency reversing activity in human ACH-2 cell line incubated for 48 hrs. It is filed as functional, organism-based. Conditions: Human immunodeficiency virus 1, ACH-2, 48 h; call rule not given here.
Data set [2] is described as follows: Stability of the compound assessed as porcine liver esterase-mediated hydrolysis measured after 1 to 24 hrs by HPLC analysis. Type of data set: ADME, Sus scrofa. The following applies: pig, isolated protein; time 1-24 hrs. The procedure, abridged:
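Compounds taken from 100 mM DMSO stock to 1 mM final in 50 mM HEPES pH 7.2 with 0.01 U PLE, then held at 37 °C. Aliquots sampled at 1, 3, 6 and 24 h and quenched into equal volume MeCN/0.1% TFA. C18 reversed-phase HPLC with 0–95% MeCN gradient over 40 min, UV detection at 245 nm. Residual peak area normalized to 0 h.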

The nature of data set [3]: Cytotoxicity against human Jurkat cells assessed as reduction in cell viability incubated for 24 hrs by Ghost dye 780 staining based flow cytometric analysis. Type of data set: toxicity.
The subject of data set [4] is Human immunodeficiency virus 1. Kind of data set: HIV1-latency reversing activity in human J-Lat 10.6 cells assessed as change in GFP expression incubated for 24 hrs by flow cytometric analysis. It is filed as functional, organism-based. Conditions: Human immunodeficiency virus 1, J-Lat 10.6, 24 h. An outline of the steps: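 Cells seeded at 2 × 10^5 per well and exposed to a range of compound concentrations for 24 h; 10 nM PMA served as reference. GFP-positive cells counted by flow cytometry. Means ± SD from at least two independent experiments.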
On the technique in general: A flow cytometer gives signals particle by particle.

The target of data set [5] is Protein kinase C delta type (Homo sapiens, UniProt Q05655). Kind of data set: Binding affinity to PKCdelta C1B domain (231 to 281 residues) (unknown origin) by 6-methoxynaphthalene DAG lactone probe based fluorescence quenching assay.
Protein kinase C delta type, sequence (Q05655 whole entry, the tested form may be a part): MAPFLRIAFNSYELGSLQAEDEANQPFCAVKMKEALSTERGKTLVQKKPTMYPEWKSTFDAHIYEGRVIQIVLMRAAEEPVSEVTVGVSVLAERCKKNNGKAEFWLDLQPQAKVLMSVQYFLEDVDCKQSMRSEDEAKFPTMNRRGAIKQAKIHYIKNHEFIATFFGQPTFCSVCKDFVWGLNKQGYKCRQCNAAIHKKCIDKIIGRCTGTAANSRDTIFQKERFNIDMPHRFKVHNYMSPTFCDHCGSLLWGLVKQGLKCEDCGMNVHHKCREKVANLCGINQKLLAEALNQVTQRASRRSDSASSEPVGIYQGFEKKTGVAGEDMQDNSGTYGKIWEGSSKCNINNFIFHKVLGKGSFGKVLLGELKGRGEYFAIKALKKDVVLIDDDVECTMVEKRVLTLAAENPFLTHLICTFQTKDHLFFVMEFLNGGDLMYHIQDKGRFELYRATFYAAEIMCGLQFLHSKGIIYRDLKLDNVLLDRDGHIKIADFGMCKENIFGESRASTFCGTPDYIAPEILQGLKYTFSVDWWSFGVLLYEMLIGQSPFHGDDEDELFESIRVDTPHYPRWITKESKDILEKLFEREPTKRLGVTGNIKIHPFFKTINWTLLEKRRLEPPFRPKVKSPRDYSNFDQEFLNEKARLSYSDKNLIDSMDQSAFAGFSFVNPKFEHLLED
For data set [6], the system named is Human immunodeficiency virus 1. Description: HIV1-latency reversing activity in human U1 cells incubated for 2 days. Type of data set: functional, organism-based. The following applies: Human immunodeficiency virus 1, U1, 48 h.

A word on the EC50: it is the concentration that produces a half-maximal response. Turning to `CCCCCCCCCCc1ccc2c(c1)N(C)[C@@H](C(C)C)C(=O)N[C@H](CO)C2`, the EC50 in data set [1] was 25 nM.

As usually defined, the CC50 is the concentration at which the toxic effect on the cells reaches its halfway point. What is called IC50 is the concentration that gives 50% inhibition. For the compound `CCCCCCCCCC(=O)OCC1(CO)CC(=C(C)C)C(=O)O1` (centres undefined), the Stability entry in data set [2] is “Unstable”. Moreover, the CC50 at 24 h in data set [3] is over 10000 nM. The EC50 in data set [4] was over 10000 nM. The IC50 in data set [5] (read-out: IC50) is 2200 nM.

In the case of `CC(C)=C1CC(CO)(COC(=O)C2CCC(C)CC2)OC1=O` (centres undefined), in data set [4], the EC50 was over 10000 nM.

For `CCCCCCC(CCCCCC)C(=O)OCC1(CO)CC(=C(C)C)C(=O)O1` (centres undefined), the Stability entry in data set [2] was “Stable”. In data set [3], the CC50 at 24 h was over 10000 nM. The EC50 in data set [4] was found to be 220 nM. Moreover, the IC50 in data set [5] (read-out: IC50) amounted to 690 nM.

On to `CC(C)=C1CC(CO)(COC(=O)C(C)(C)C)OC1=O` (centres undefined), for which, in data set [2], the Stability entry was “Stable”. Besides, the CC50 at 24 h in data set [3] is over 10000 nM. Also, the EC50 in data set [4] is over 10000 nM. Also, in data set [5] (read-out: IC50), the IC50 is over 10000 nM.

For the compound `CCCCCCCC(CCCCCCC)C(=O)OCC1(CO)CC(=C(C)C)C(=O)O1` (centres undefined), the CC50 at 24 h in data set [3] is over 10000 nM. For the same compound, in data set [4], the EC50 was determined as 380 nM.

For `CC(C)=C1CC(CO)(COC(=O)C(C)C)OC1=O` (centres undefined), in data set [4], the EC50 is over 10000 nM.

As to `CCCCCC(CCCCC)C(=O)OCC1(CO)CC(=C(C)C)C(=O)O1` (centres undefined), the CC50 at 24 h in data set [3] was over 10000 nM. In data set [4], the EC50 worked out at 430 nM.

With `C=C(C)[C@]12C[C@@H](COC(=O)c3ccccc3)[C@@]34O[C@@]5(O[C@@H]1[C@@H]3[C@@H]1O[C@]1(CO)[C@@H](O)[C@@]1(O)[C@H]4[C@H]([C@H](C)[C@@H]1OC(=O)c1ccccc1)[C@H](C)CCCCCC[C@H]5O)O2`, the EC50 in data set [6] worked out at 0.018 nM.

On to `CC(C)=C1CC(CO)(COC(=O)c2ccc3ccccc3c2)OC1=O` (centres undefined), for which the EC50 in data set [4] is over 10000 nM.

On to `CC(C)=C1CC(CO)(COC(=O)C2CCCCC2)OC1=O` (centres undefined), for which, in data set [4], the EC50 was over 10000 nM.

For `CCCC(CCC)C(=O)OCC1(CO)CC(=C(C)C)C(=O)O1` (centres undefined), the Stability entry in data set [2] was “Stable”. In addition, the CC50 at 24 h in data set [3] is over 10000 nM. Also, the EC50 in data set [4] was determined as 2000 nM.

As for `CCCCC(=O)OCC1(CO)CC(=C(C)C)C(=O)O1` (centres undefined), the EC50 in data set [4] is over 10000 nM.

Take `CCC(CC)C(=O)OCC1(CO)CC(=C(C)C)C(=O)O1` (centres undefined): the EC50 in data set [4] was over 10000 nM.

For the compound `CCCCC(CCCC)C(=O)OCC1(CO)CC(=C(C)C)C(=O)O1` (centres undefined), in data set [3], the CC50 at 24 h is over 10000 nM. In data set [4], the EC50 worked out at 820 nM.

For the compound `CC(=O)OCC1(CO)CC(=C(C)C)C(=O)O1` (centres undefined), in data set [3], the CC50 at 24 h was over 10000 nM. For the same compound, the EC50 in data set [4] is over 10000 nM. Also, the IC50 result in data set [5] is recorded as “Not Active”.

Consider `CC(C)=C1CC(CO)(COC(=O)c2ccccc2)OC1=O` (centres undefined), for which, in data set [4], the EC50 was over 10000 nM.

`CCCCCCCCC(CCCCCCCC)C(=O)OCC1(CO)CC(=C(C)C)C(=O)O1` (centres undefined): the CC50 at 24 h in data set [3] is over 10000 nM. For the same compound, the EC50 in data set [4] turned out to be 340 nM.

As to `CCCCCCCCCC(CCCCCCCCC)C(=O)OCC1(CO)CC(=C(C)C)C(=O)O1` (centres undefined), the CC50 at 24 h in data set [3] is over 10000 nM. In addition, the EC50 in data set [4] stood at 310 nM. For the same compound, the IC50 in data set [5] (read-out: IC50) stood at 560 nM.

As for `CC(=O)O[C@@]12C[C@@H](C)[C@@]3(O)[C@@H](C=C(CO)C[C@]4(O)C(=O)C(C)=C[C@@H]34)[C@@H]1C2(C)C` [PROSTRATIN], the CC50 at 24 h in data set [3] was over 10000 nM.
